# Results from ChEMBL document CHEMBL3091343, “Nicotinamide phosphoribosyltransferase inhibitors, design, preparation, and structure-activity relationship” (J Med Chem, 2013).
# Calls of active or inactive are those of the source. No cut-off for these calls is given here.
# What was measured:
# Mus musculus [1] = experiment: Toxicity in human A2780 cells xenografted NMRI/nude mouse containing small tumors assessed as effect on body weight at 15 mg/kg, ip bid administered for 10 days; assay type: organism-based; set-up: dose 15 mg/kg, route intraperitoneal; settings: in vivo, 240 h
# How it was run: (§1)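 A2780 xenografts were dosed i.p. bid at 15 mg/kg. Large tumours (start 500 mm³) were dosed on days 0-4 + 7-11; small tumours (start 100 mm³) on days 0-9. Tumour volume was calculated as width²×length/2 from caliper diameters, and body weight was recorded during treatment. Tumours were followed after treatment up to the maximum allowed size of 1000 mm³.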
# A2780 [2] = experiment: Antitumor activity against human A2780 cells xenografted in NMRI/nude mouse assessed as tumor growth inhibition at 15 mg/kg, ip bid administered for 5 days measured at day 14 relative to vehicle-treated control; assay type: functional; settings: route intraperitoneal
# A2780 [3] = experiment: Antitumor activity against human A2780 cells xenografted in NMRI/nude mouse containing large tumors assessed as tumor growth inhibition at 15 mg/kg, ip bid administered on day 1 to 4 and day 7 to 11 measured after compound treatment; assay type: functional, organism-based; set-up: dose 15 mg/kg; how it was run: as §1
# A2780 [4] = experiment: Antitumor activity against human A2780 cells xenografted in NMRI/nude mouse containing small tumors assessed as tumor growth inhibition at 15 mg/kg, ip bid administered for 10 days measured after compound treatment; assay type: functional, organism-based; set-up: dose 15 mg/kg; how it was run: as §1
# A2780 [5] = experiment: Antitumor activity against human A2780 cells xenografted in NMRI/nude mouse containing large tumors assessed as tumor growth inhibition at 15 mg/kg, ip bid administered on day 1 to 4 and day 7 to 11 measured during compound administration; assay type: functional, organism-based; set-up: dose 15 mg/kg; how it was run: as §1
# A2780 [6] = experiment: Antitumor activity against human A2780 cells xenografted in NMRI/nude mouse containing small tumors assessed as tumor growth inhibition at 15 mg/kg, ip bid administered for 10 days measured during compound administration; assay type: functional, organism-based; set-up: dose 15 mg/kg; how it was run: as §1
# [7] = AUC in NMRI mouse at 50 mg/kg, iv; assay type: ADME, organism-based; set-up: dose 50 mg/kg, route intravenous; settings: plasma
# How it was run: (§2)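 Mouse PK after a single i.v. dose. Plasma proteins were precipitated with acetonitrile containing internal standard (3:1 v/v). Samples were analysed by UPLC-MS/MS on a C18 column at 40°C with an acetonitrile–0.05% formic acid gradient, using positive electrospray MRM. Parameters were derived by non-compartmental analysis.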
# [8] = Clearance in NMRI mouse at 50 mg/kg, iv; assay type: ADME, organism-based; set-up: dose 50 mg/kg, route intravenous; settings: in vivo; how it was run: as §2
# [9] = Apparent volume of distribution in NMRI mouse at 50 mg/kg, iv; assay type: ADME, organism-based; set-up: dose 50 mg/kg, route intravenous; settings: in vivo, read-out: Vz; how it was run: as §2
# [10] = Cmax in NMRI mouse at 50 mg/kg, iv; assay type: ADME, organism-based; set-up: dose 50 mg/kg, route intravenous; settings: in vivo; how it was run: as §2
# [11] = Tmax in NMRI mouse at 50 mg/kg, iv; assay type: ADME, organism-based; set-up: dose 50 mg/kg, route intravenous; settings: in vivo; how it was run: as §2
# [12] = Half life in NMRI mouse at 50 mg/kg, iv; assay type: ADME, organism-based; set-up: dose 50 mg/kg, route intravenous; settings: in vivo; how it was run: as §2
# [13] = Toxicity in ip dosed NMRI mouse assessed as blood cell count administered as bid for 5 days; assay type: organism-based; settings: in vivo
# [14] = Toxicity in ip dosed NMRI mouse assessed as body weight loss administered as bid for 5 days; assay type: organism-based; settings: in vivo
# SK-OV-3 = experiment: Cytotoxicity against human SKOV3 cells by clonogenic assay; assay type: functional, cell-based
# [15] = Cytotoxicity against human NYH cells by clonogenic assay; assay type: functional, cell-based
# PC-3 = experiment: Cytotoxicity against human PC3 cells by clonogenic assay; assay type: functional, cell-based
# MCF7 [16] = experiment: Cytotoxicity against human MCF7 cells after 96 hrs by clonogenic assay; assay type: functional, cell-based; settings: MCF7, 96 h
# How it was run: (§3)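 Cells were exposed to compound for the indicated time and then seeded in 3% agar over a sheep erythrocyte feeder layer. Plates were cultured 14–21 days at 37 °C, and colonies were counted with a digital colony counter.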
# MCF7 [17] = experiment: Cytotoxicity against human MCF7 cells after 24 hrs by clonogenic assay; assay type: functional, cell-based; settings: MCF7, 24 h; how it was run: as §3
# DU-145 = experiment: Cytotoxicity against human DU145 cells by clonogenic assay; assay type: functional, cell-based
# A2780 [18] = experiment: Cytotoxicity against human A2780 cells after 16 hrs by clonogenic assay; assay type: functional, cell-based; settings: A2780, 16 h; how it was run: as §3
# [19] = target: Nicotinamide phosphoribosyltransferase (Homo sapiens, UniProt P43490); experiment: Inhibition of NAMPT in human HepG2 cells using [14C]-nicotinamide/PRPP as substrate assessed as formation of [14C]-nicotinamide mononucleotide after 1 hr by liquid scintillation counting analysis; assay type: cell-based
# HCT-116 [20] = experiment: Resistance factor, ratio of IC50 for APO866-resistant human HCT116 cells to IC50 for human HCT116 cells; assay type: functional
# HCT-116 [21] = experiment: Cytotoxicity against APO866-resistant human HCT116 cells assessed as growth inhibition after 72 hrs by WST-1 assay; assay type: functional, cell-based; settings: HCT-116, 72 h
# HCT-116 [22] = experiment: Cytotoxicity against human HCT116 cells assessed as growth inhibition after 72 hrs by WST-1 assay; assay type: functional, cell-based; settings: HCT-116, 72 h
# MCF7 [23] = experiment: Cytotoxicity against human MCF-7 cells assessed as growth inhibition after 72 hrs by WST-1 assay; assay type: functional, cell-based; settings: MCF7, 72 h
# A2780 [24] = experiment: Cytotoxicity against human A2780 cells assessed as growth inhibition after 72 hrs by WST-1 assay; assay type: functional, cell-based; settings: A2780, 72 h
# Mus musculus [25] = experiment: Toxicity in human A2780 cells xenografted NMRI/nude mouse containing large tumors assessed as effect on body weight at 15 mg/kg, ip bid administered on day 1 to 4 and day 7 to 11; settings: in vivo
# A2780 [26] = experiment: Ratio of APO866 to compound for antitumor activity against human A2780 cells xenografted in NMRI/nude mouse; assay type: functional
# A2780 [27] = experiment: Antitumor activity against human A2780 cells xenografted in NMRI/nude mouse assessed as tumor growth inhibition at 1.25 mg/kg, ip bid administered for 5 days measured at day 14 relative to vehicle-treated control; assay type: functional; settings: route intraperitoneal
# How it was run: (§4)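 A2780 xenografts started from small tumours (about 100 mm³). Dosing was i.p. bid on days 0-4. Tumour volume was estimated as width²×length/2 and compared at day 14 with vehicle-treated animals as T/C%.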
# A2780 [28] = experiment: Antitumor activity against human A2780 cells xenografted in NMRI/nude mouse assessed as tumor growth inhibition at 2.5 mg/kg, ip bid administered for 5 days measured at day 14 relative to vehicle-treated control; assay type: functional; settings: route intraperitoneal; how it was run: as §4
# A2780 [29] = experiment: Antitumor activity against human A2780 cells xenografted in NMRI/nude mouse assessed as tumor growth inhibition at 0.63 mg/kg, ip bid administered for 5 days measured at day 14 relative to vehicle-treated control; assay type: functional; settings: route intraperitoneal; how it was run: as §4
# A2780 [30] = experiment: Antitumor activity against human A2780 cells xenografted in NMRI/nude mouse assessed as tumor growth inhibition at 5 to 10 mg/kg, ip bid administered for 10 days measured during compound administration; assay type: functional, organism-based
# How it was run: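 Mice bearing large A2780 xenografts were dosed i.p. bid at 5 and 10 mg/kg. Toxic signs were scored as body weight loss and reduced activity level compared with control mice. Tumour volume was estimated as width²×length/2.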
# A2780 [31] = experiment: Antitumor activity against human A2780 cells xenografted in NMRI/nude mouse containing large tumors assessed as tumor growth inhibition at 3 mg/kg, ip bid administered on day 1 to 4 and day 7 to 11 measured during compound administration; assay type: functional, organism-based; set-up: dose 3 mg/kg
# A-431 = experiment: Cytotoxicity against human A431 cells by clonogenic assay; assay type: functional, cell-based
# A2780 [32] = experiment: Cytotoxicity against human A2780 cells after 24 hrs by clonogenic assay; assay type: functional, cell-based; settings: A2780, 24 h; how it was run: as §3
# Mus musculus [33] = experiment: Toxicity in human A2780 cells xenografted NMRI/nude mouse containing small tumors assessed as effect on body weight at 15 mg/kg, ip bid administered for 5 days measured at day 14 relative to vehicle-treated control; assay type: organism-based; set-up: dose 15 mg/kg, route intraperitoneal; settings: in vivo, 120 h
# [34] = AUC in NMRI mouse at 20 mg/kg, iv; assay type: ADME, organism-based; set-up: dose 20 mg/kg, route intravenous; settings: plasma; how it was run: as §2
# [35] = Clearance in NMRI mouse at 20 mg/kg, iv; assay type: ADME, organism-based; set-up: dose 20 mg/kg, route intravenous; settings: in vivo; how it was run: as §2
# [36] = Apparent volume of distribution in NMRI mouse at 20 mg/kg, iv; assay type: ADME, organism-based; set-up: dose 20 mg/kg, route intravenous; settings: in vivo, read-out: Vz; how it was run: as §2
# [37] = Cmax in NMRI mouse at 20 mg/kg, iv; assay type: ADME, organism-based; set-up: dose 20 mg/kg, route intravenous; settings: in vivo; how it was run: as §2
# [38] = Tmax in NMRI mouse at 20 mg/kg, iv; assay type: ADME, organism-based; set-up: dose 20 mg/kg, route intravenous; settings: in vivo; how it was run: as §2
# [39] = Half life in NMRI mouse at 20 mg/kg, iv; assay type: ADME, organism-based; set-up: dose 20 mg/kg, route intravenous; settings: in vivo; how it was run: as §2
# MCF7 [40] = experiment: cells; settings: Homo sapiens
# A2780 [41] = experiment: cells; settings: Homo sapiens
# Nicotinamide phosphoribosyltransferase, sequence (P43490 whole entry): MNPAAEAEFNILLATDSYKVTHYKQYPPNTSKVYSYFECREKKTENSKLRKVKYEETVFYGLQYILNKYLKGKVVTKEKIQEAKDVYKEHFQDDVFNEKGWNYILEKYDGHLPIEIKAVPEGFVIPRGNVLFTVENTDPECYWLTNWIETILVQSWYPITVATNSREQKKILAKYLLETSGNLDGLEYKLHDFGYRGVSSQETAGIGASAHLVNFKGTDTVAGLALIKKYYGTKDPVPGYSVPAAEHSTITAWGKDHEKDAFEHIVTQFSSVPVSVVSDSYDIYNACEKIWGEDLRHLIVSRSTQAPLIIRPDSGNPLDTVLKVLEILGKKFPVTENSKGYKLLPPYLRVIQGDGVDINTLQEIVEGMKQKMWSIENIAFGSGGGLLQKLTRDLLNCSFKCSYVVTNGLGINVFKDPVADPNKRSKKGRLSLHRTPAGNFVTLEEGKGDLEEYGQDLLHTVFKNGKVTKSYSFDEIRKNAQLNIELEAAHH
Structure (SMILES),T/C (A2780 [2]) [%],MTD at 120 h [13] [mg/kg],MTD at 120 h [14] [mg/kg],IC50 (SK-OV-3) [nM],IC50 [15] [nM],IC50 (PC-3) [nM],IC50 (MCF7 [16]) [nM],IC50 (MCF7 [17]) [nM],IC50 (DU-145) [nM],Ratio IC50 (HCT-116 [20]),IC50 (HCT-116 [21]) [nM],IC50 (HCT-116 [22]) [nM],IC50 (MCF7 [23]) [nM],IC50 (A2780 [24]) [nM],IC50 (A-431) [nM],also measured
N#C/N=C(\NCCCCCCS(=O)(=O)N(CCF)OCC1CCCCC1)Nc1ccncc1,52,< 10,< 10,3.4,0.05,0.35,0.98,> 50,6.39,128,> 5000,3.6,0.1,0.052,–,Activity (Mus musculus [1]): Non-toxic; TGI (A2780 [3]): inactive; TGI (A2780 [4]): inactive; TGI (A2780 [5]): Active; TGI (A2780 [6]): Active; AUC [7]: 47500 ng·h/mL; clearance [8]: 17.5 mL/min/kg; Vd [9]: 0.547 L/kg; Cmax [10]: 78500 ng/mL; Tmax [11]: 4.8 min; half-life [12]: 21.6 min; IC50 (A2780 [18]): 0.43 nM; IC50 [19]: 3.2 nM; Activity (Mus musculus [25]): Non-toxic
N#C/N=C(\NCCCCCCS(=O)(=O)N(OCCN1CCOCC1)C1CCCCC1)Nc1ccncc1,–,–,–,9.9,0.3,0.53,1.9,> 50,> 50,128,> 5000,1.9,0.33,0.025,> 50,Ratio (A2780 [26]): 12; T/C (A2780 [27]): 40%; T/C (A2780 [28]): 24%; T/C (A2780 [29]): 82%; TGI (A2780 [30]): Active; TGI (A2780 [31]): Active; IC50 (A2780 [32]): 0.55 nM
O=C(/C=C/c1cccnc1)NCCCCC1CCN(C(=O)c2ccccc2)CC1 [DAPORINAD],52,< 10,< 10,211,1.5,3.8,–,–,–,–,946,10.9,7.4,1.6,6.1,Activity (Mus musculus [33]): Non-toxic; AUC [34]: 12300 ng·h/mL; clearance [35]: 27 mL/min/kg; Vd [36]: 0.998 L/kg; Cmax [37]: 14600 ng/mL; Tmax [38]: 15 min; half-life [39]: 24 min; IC50 (MCF7 [40]): 8.4 nM; IC50 (A2780 [41]): 5.7 nM
